Assay results as given in ChEMBL document CHEMBL1926542, “Synthesis and in vitro antiproliferative evaluation of pyrimido[5,4-c]quinoline-4-(3H)-one derivatives” (Eur J Med Chem, 2012).

What was measured:
Assay type in all cases: functional, cell-based
MDA-MB-453 = assay: Antiproliferative activity against human MDA-MB-453 cells after 72 hrs by MTT assay; conditions: MDA-MB-453, 72 h
Summary of the method: (§1)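 Cells in 10% fetal calf serum, RPMI 1640 for all lines except MCF-7 (DMEM). Log-phase cells seeded at 2×10⁴ cells/ml, 37 °C, 5% CO₂. Compounds added after 24 h, then 72 h at 37 °C. MTT (5 mg/ml saline stock) for 3 h, formazan dissolved in DMSO, A570 read (ref 655 nm). IC₅₀ from dose-response curves. Mean of three independent experiments.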

KB = assay: Antiproliferative activity against human KB cells after 72 hrs by MTT assay; summary of the method: as §1
MCF7 = assay: Antiproliferative activity against human MCF7 cells after 72 hrs by MTT assay; conditions: MCF7, 72 h; summary of the method: as §1
[1] = Antiproliferative activity against human CNE2 cells after 72 hrs by MTT assay; conditions: CNE-2, 72 h; summary of the method: as §1
MGC-803 = assay: Antiproliferative activity against human MGC803 cells after 72 hrs by MTT assay; conditions: MGC-803, 72 h; summary of the method: as §1
[2] = Antiproliferative activity against human GLC82 cells after 72 hrs by MTT assay; conditions: GLC82, 72 h; summary of the method: as §1

| Compound | IC50 (MDA-MB-453) | IC50 (KB) | IC50 (MCF7) | IC50 [1] | IC50 (MGC-803) | IC50 [2] |
| --- | --- | --- | --- | --- | --- | --- |
| Cc1nc2ccccc2c2nc(Nc3ccc(Cl)cc3)n(N)c(=O)c12 | > 50 µM | > 50 µM | > 50 µM | > 50 µM | > 50 µM | > 50 µM |
| CCCn1cnc2c(c(C)nc3ccccc32)c1=O | > 50 µM | > 50 µM | > 50 µM | > 50 µM | > 50 µM | > 50 µM |
| Cc1nc2ccccc2c2ncn(Cc3ccccc3)c(=O)c12 | > 50 µM | > 50 µM | > 50 µM | 26.5 µM | > 50 µM | > 50 µM |
| COc1ccccc1Oc1nc2c(c(C)nc3ccccc32)c(=O)n1-c1ccccc1 | > 50 µM | > 50 µM | 35.5 µM | > 50 µM | > 50 µM | > 50 µM |
| Cc1nc2ccccc2c2ncn(CCO)c(=O)c12 | > 50 µM | > 50 µM | > 50 µM | > 50 µM | > 50 µM | > 50 µM |
| Cc1nc2ccccc2c2nc(NC(C)(C)C)n(-c3ccccc3)c(=O)c12 | > 50 µM | > 50 µM | > 50 µM | > 50 µM | > 50 µM | > 50 µM |
| Cc1nc2ccccc2c2ncn(C(C)C)c(=O)c12 | > 50 µM | > 50 µM | > 50 µM | > 50 µM | > 50 µM | > 50 µM |
| COc1ccccc1Oc1nc2c(c(C)nc3ccccc32)c(=O)n1-c1ccc(Cl)cc1 | 49.7 µM | 39.2 µM | 34 µM | > 50 µM | > 50 µM | > 50 µM |
| Cc1nc2ccccc2c2nc(Nc3ccccc3)n(N)c(=O)c12 | > 50 µM | 30.3 µM | > 50 µM | > 50 µM | 14.7 µM | > 50 µM |
| Cc1nc2ccccc2c2ncn(CC(C)C)c(=O)c12 | > 50 µM | > 50 µM | > 50 µM | > 50 µM | > 50 µM | > 50 µM |
| Cc1nc2ccccc2c2nc(Oc3ccc([N+](=O)[O-])cc3Cl)n(-c3ccc(Cl)cc3)c(=O)c12 | 18.2 µM | 4.9 µM | 10.1 µM | 13.8 µM | 4.8 µM | 7.88 µM |
| Cc1nc2ccccc2c2ncn(CCc3ccccc3)c(=O)c12 | 49.5 µM | > 50 µM | > 50 µM | > 50 µM | > 50 µM | 35.2 µM |
| Cc1cc(Oc2nc3c(c(C)nc4ccccc43)c(=O)n2-c2ccc(F)cc2)ccc1Cl | > 50 µM | > 50 µM | > 50 µM | > 50 µM | 41.4 µM | > 50 µM |
| Cc1nc2ccccc2c2nc(Oc3cccc4ccccc34)n(-c3ccc(Cl)cc3)c(=O)c12 | > 50 µM | 33.9 µM | 37.9 µM | 47 µM | 18.5 µM | 42.1 µM |
| Cc1nc2ccccc2c2nc3n(-c4ccccc4)cnn3c(=O)c12 | > 50 µM | > 50 µM | > 50 µM | > 50 µM | > 50 µM | > 50 µM |
| CCn1cnc2c(c(C)nc3ccccc32)c1=O | > 50 µM | > 50 µM | > 50 µM | > 50 µM | > 50 µM | > 50 µM |
| Cc1nc2ccccc2c2nc(Oc3ccc(Cl)cc3Cl)n(-c3ccccc3)c(=O)c12 | > 50 µM | 22.8 µM | > 50 µM | 42.9 µM | > 50 µM | > 50 µM |
| CCCCn1cnc2c(c(C)nc3ccccc32)c1=O | > 50 µM | > 50 µM | > 50 µM | > 50 µM | > 50 µM | > 50 µM |
| Cc1nc2ccccc2c2nc(Oc3ccccc3Cl)n(-c3ccc(F)cc3)c(=O)c12 | > 50 µM | > 50 µM | > 50 µM | > 50 µM | > 50 µM | > 50 µM |
| Cc1nc2ccccc2c2ncn(N)c(=O)c12 | > 50 µM | > 50 µM | > 50 µM | > 50 µM | > 50 µM | > 50 µM |
| Cc1nc2ccccc2c2nc(Oc3ccc(Br)cc3)n(-c3ccc(Cl)cc3)c(=O)c12 | 26.6 µM | 29.5 µM | 35.7 µM | 28.7 µM | 15.3 µM | > 50 µM |
| Cc1nc2ccccc2c2nc(Oc3ccc4c(c3)OCO4)n(-c3ccc(Cl)cc3)c(=O)c12 | > 50 µM | 30.9 µM | > 50 µM | 47.7 µM | > 50 µM | > 50 µM |
| Cc1nc2ccccc2c2ncn(CCN)c(=O)c12 | 45.7 µM | 39.8 µM | 43.5 µM | > 50 µM | 39.9 µM | > 50 µM |
| CCC(C)n1cnc2c(c(C)nc3ccccc32)c1=O (stereo not given) | > 50 µM | > 50 µM | > 50 µM | > 50 µM | > 50 µM | > 50 µM |
| O=c1[nH]cc(F)c(=O)[nH]1 [FLUOROURACIL] | > 50 µM | 9.85 µM | 9.67 µM | 17.2 µM | 16.6 µM | 15.5 µM |
